Data set [1] has as its target serine protease chymotrypsin (Bos taurus, UniProt P00766). Kind of data set: chymotrypsin chemiluminescent assay with and without detergent. It is filed as biochemical. As to conditions: read-out: IC50, inhibition of chymotrypsin; without detergent. The method, boiled down: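 Serine protease chymotrypsin, standard chemiluminescent read-out. Each test compound run in parallel without detergent and with 0.01% (v/v) Triton added, to screen for aggregation-based inhibition; IC50 derived under each condition.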

The nature of data set [2]: stability of the isolated pure compounds on storage. It is filed as physicochemical. As to conditions: pure isolated compound; decomposition followed by discoloration and LC-MS.

What is called IC50 is the point on the concentration scale where inhibition reaches its midpoint. With Sebestenoid C [Compound 3], the IC50 in data set [1] was determined as 33 µM. In addition, the “stability after isolation in pure form” value in data set [2] is “stable”.

Consider Sebestenoid B [Compound 2], for which the “stability after isolation in pure form” value in data set [2] is “decomposed rapidly”.

For Sebestenoid A [Compound 1], the “stability after isolation in pure form” value in data set [2] is “stable”.

As to Sebestenoid D [Compound 4], the IC50 in data set [1] was found to be 27 µM. Besides, in data set [2], the “stability after isolation in pure form” value is reported as “decomposed rapidly”.
